Activity, Ki and Activity_index data for one compound are collected here from ChEMBL document CHEMBL4177580, “New 5-HT1A, 5HT2A and 5HT2C receptor ligands containing a picolinic nucleus: Synthesis, in vitro and in vivo pharmacological evaluation” (Bioorg Med Chem, 2017).

SMILES strings stand for the structures. Calls of active or inactive are those of the source. The calls are words filed in the database; no cut-off is given here.

For data set [1], the system named is Mus musculus. Description: Toxicity in Swiss albino mouse assessed as induction of impairment of motor coordination by measuring reduction in time spent on rota-rod at 60 mg/kg, ip dosed 60 mins before test by rotarod test. The settings on record: in vivo, 1 h. It counts as organism-based. The method in brief: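 Rotarod in male Swiss mice, i.p. dosing 60 min pre-test: impairment is inability to stay 1 min on a rod turning at 18 rpm, after 3 days of daily training. Mean ± SEM of 2 independent experiments; one-way ANOVA with Dunnett's.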

In data set [2] the test system is Mus musculus. Description: Induction of hypothermia in Swiss albino mouse assessed as reduction in body temperature at 30 mg/kg, ip measured after 30 mins post dose. It is filed as functional, organism-based. The method in brief: (§1)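 Normothermic male Swiss mice; rectal thermistor readings over 180 min. Baseline is the mean of readings 60 and 30 min before dosing; readings at 30, 60, 90, 120 min post-injection; Δt = tf − ti. Test compounds i.p. (DMSO/methylcellulose); 8-OH-DPAT (5 mg/kg) and WAY 100635 (0.1 mg/kg) s.c. in water. Two-way ANOVA, Bonferroni.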

Data set [3] has as its target T1, Adrenergic receptor alpha-1 (Rattus norvegicus, UniProt P15823+P23944+P43140).
T1 sequence (P15823 whole entry): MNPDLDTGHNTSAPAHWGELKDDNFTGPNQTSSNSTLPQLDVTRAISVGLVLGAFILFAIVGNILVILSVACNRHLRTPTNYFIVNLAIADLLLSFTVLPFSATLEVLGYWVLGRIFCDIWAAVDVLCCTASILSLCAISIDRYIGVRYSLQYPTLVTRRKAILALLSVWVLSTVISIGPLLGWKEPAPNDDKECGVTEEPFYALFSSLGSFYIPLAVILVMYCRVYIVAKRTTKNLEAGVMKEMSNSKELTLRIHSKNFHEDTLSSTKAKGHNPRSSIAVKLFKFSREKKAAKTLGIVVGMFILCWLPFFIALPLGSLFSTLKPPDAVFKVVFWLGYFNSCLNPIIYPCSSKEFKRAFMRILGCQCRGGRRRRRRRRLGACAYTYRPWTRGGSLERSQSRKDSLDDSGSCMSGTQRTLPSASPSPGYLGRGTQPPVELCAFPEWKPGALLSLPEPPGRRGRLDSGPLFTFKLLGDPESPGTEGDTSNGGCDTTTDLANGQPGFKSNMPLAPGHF
T1 sequence (P23944 whole entry): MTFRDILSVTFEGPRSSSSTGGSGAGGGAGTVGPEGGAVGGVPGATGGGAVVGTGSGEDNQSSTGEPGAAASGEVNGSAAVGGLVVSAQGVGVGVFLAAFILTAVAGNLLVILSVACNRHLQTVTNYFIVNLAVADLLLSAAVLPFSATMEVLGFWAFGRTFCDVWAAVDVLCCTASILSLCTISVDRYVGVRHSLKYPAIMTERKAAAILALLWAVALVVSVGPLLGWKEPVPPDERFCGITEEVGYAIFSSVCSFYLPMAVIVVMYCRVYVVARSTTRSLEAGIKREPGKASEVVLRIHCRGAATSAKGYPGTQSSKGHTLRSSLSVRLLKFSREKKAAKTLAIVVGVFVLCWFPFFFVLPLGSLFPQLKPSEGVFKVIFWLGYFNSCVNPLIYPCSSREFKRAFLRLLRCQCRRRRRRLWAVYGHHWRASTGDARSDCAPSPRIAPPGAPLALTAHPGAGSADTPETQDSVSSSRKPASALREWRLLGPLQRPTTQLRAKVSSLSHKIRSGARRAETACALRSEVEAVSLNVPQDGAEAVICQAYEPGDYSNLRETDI
T1 sequence (P43140 whole entry): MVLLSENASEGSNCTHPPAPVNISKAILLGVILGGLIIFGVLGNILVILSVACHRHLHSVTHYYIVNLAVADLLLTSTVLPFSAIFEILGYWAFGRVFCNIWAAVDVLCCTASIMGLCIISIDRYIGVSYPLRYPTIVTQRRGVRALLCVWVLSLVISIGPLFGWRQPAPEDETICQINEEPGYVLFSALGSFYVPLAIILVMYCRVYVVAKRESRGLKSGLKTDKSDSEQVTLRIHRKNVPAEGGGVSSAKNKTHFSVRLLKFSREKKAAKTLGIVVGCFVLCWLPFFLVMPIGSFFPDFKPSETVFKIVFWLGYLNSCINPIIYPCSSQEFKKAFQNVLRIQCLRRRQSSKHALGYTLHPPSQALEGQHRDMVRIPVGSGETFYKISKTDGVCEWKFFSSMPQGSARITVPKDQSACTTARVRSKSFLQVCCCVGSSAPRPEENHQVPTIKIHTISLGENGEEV
Description: Displacement of [3H]prazosin from adrenergic alpha1 receptor in rat cerebral cortex. Background: Loss of bound radioactivity is the signal in a displacement assay; it reports binding, not function.

For data set [4], the system named is Mus musculus. Description: Induction of hypothermia in Swiss albino mouse assessed as reduction in body temperature at 30 mg/kg, ip measured after 60 mins post dose. It is filed as functional, organism-based. The method in brief: as §1
The next data set deals with Rattus norvegicus. The experiment in a line: In-vivo 5-HT1A receptor antagonist activity in Wistar rat assessed as reduction in 8-OH-DPAT-stimulated induction of lower lip retraction by measuring lower lip retraction score at 30 mg/kg, ip dosed 15 mins before test (reference value: 2.875 +/- 0.08183).
In data set [5] the test system is Mus musculus. Description: Anxiolytic-like activity in Swiss albino mouse assessed as increase in time spent in open arms at 3.75 to 15 mg/kg measured for 5 mins test period by elevated plus maze test. It counts as functional, organism-based.
The subject of data set [6] is Mus musculus. The experiment in a line: Antidepressant-like activity in Swiss albino mouse assessed as reduction in immobility time at 7.5 mg/kg, ip dosed 1 hr before test by forced swimming test. It is filed as functional, organism-based. The method in brief: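 Male Swiss albino mice (18–24 g), compound i.p. in 0.1% DMSO/0.5% methylcellulose 1 h pre-test. Porsolt swim: cylinder 25 cm high, 10 cm diameter, 10 cm water at 23–25°C, 6 min session; immobility scored over last 4 min. Blind observer; one-way ANOVA with Dunnett's; mean ± SEM.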

Data set [7] has as its system Mus musculus. Description: Toxicity in Swiss albino mouse assessed as reduction in spontaneous locomotor activity at 60 mg/kg, ip dosed 60 mins before test and measured after 30 mins. It counts as organism-based. The settings on record: in vivo, 0.5 h. The method in brief:
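Spontaneous locomotion: mice dosed i.p. 60 min before being placed individually in an actometer for 30 min. Distance travelled read at 6 and 30 min. Cages cleaned with 70% ethanol between animals. One-way ANOVA with Dunnett's; mean ± SEM of one experiment.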

The term Ki denotes the equilibrium dissociation constant of an inhibitor or competing ligand from its target. Lower therefore signals a stronger hold on the target. In the case of `O=C(NCCN1CCN(c2ccc(Cl)c(Cl)c2)CC1)c1ccccn1`, the Activity entry in the data set on Mus musculus [1] and with Mus musculus [7] was “Toxic” in each case. Besides, the outcome in the data set on Mus musculus [2], in the data set with Mus musculus [4], with Mus musculus [5] and with Mus musculus [6] was Active. This compound returned a Ki in data set [3] of 31 nM. Besides, in the data set on Rattus norvegicus, the Activity_index is recorded as 2.3.
